Hits are enriched below; roughly 4.1% of the tested compounds scored in any of these assays.
KCNQ1 block = human KCNQ1 channel inhibition | 310,000 compounds, 1.3% hits | P51787 | B-score at 10 µM | CHO-K1 KCNQ1, FluxOR thallium flux fluorescence; hits give high values;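 active means compounds whose thallium flux B-score, printed positive for inhibition, exceeds three library SD while starting fluorescence stays within three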;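 further: channel opened by potassium depolarization with thallium stimulus after 20 min compound exposure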
KCNK3 inh = human KCNK3 channel inhibition, primary screen; B-score at 10 µM; CHO-KCNK3 thallium flux, FluxOR fluorescence; hits give low values; 340,000 compounds, 0.84% hits; AID 602410; O14649;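 active means B-score under library mean minus 4 SD, starting fluorescence ratio at most library mean plus 5 SD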;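 further: more negative B-score means stronger inhibition of thallium flux through KCNK3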
KCNK9 block = human KCNK9 channel inhibition; Q9NPC2; HEK293 KCNK9, FluxOR thallium flux fluorescence; hits give low values; B-score at 10 µM; 310,000 compounds, 1.2% hits; AID 488922;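 active means ratio B-score over 3 SD below the library mean, with starting fluorescence within 5 SD of its mean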;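 further: negative B-score means less thallium flux so channel inhibition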
hERG rescue = compounds protecting human hERG from proarrhythmic drug block; Q12809; CHO-hERG, FluxOR thallium flux, dofetilide IC70 present; activation (rescue from dofetilide block), less the hit threshold, % at 10 µM; 310,000 compounds, 0.51% hits; AID 1511;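 active means activation above the mean of controls blocked by dofetilide plus 5 SD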;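 further: thallium influx through hERG after potassium depolarization seen as dye fluorescence rise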
Target sequence (Q12809 whole entry, looked up): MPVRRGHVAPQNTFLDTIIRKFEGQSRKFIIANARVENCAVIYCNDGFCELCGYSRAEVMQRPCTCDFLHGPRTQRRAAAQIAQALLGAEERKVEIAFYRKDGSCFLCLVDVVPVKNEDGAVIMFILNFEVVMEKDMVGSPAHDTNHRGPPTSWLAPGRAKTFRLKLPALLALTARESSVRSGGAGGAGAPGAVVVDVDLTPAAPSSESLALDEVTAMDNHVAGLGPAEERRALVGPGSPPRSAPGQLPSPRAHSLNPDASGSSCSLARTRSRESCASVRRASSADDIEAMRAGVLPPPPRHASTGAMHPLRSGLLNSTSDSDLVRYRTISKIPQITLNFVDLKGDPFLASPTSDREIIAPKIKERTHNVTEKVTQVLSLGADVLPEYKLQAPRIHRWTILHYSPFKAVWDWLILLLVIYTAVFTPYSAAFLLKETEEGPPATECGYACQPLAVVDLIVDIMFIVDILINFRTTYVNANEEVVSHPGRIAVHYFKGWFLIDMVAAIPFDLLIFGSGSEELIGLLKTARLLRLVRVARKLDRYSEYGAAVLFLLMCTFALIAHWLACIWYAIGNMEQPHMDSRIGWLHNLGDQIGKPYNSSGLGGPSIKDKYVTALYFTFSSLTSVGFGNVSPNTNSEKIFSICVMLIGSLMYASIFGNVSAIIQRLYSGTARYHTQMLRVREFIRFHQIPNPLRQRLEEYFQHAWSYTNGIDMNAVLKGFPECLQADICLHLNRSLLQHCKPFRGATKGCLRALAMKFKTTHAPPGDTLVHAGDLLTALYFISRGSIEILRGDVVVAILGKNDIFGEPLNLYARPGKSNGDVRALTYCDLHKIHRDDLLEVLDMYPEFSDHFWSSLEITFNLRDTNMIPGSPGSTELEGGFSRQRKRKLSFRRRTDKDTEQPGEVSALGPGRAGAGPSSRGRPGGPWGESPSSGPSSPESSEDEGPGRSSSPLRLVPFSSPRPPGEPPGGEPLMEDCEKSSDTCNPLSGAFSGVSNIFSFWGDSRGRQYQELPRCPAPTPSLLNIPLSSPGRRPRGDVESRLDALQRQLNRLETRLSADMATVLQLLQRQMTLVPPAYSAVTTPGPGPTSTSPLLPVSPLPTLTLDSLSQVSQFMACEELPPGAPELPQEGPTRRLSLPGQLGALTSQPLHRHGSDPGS
Cl transport mod = KCC2 (human) Cl- transport modulation; KCC2 cells, thallium flux FluoZin-2 fluorescence; B-score of Tl+ flux slope (higher = more flux/activation; lower = inhibition) at 10 µM; 190,000 compounds, 2.2% hits; AID 1456;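 active means thallium flux slope and its plate-corrected score both differing from the plate sample mean at a set confidence after two filtering rounds, in either direction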;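 further: slope of fluorescence scaled to starting intensity during 10 to 20 s after thallium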
KCNQ1 pot = potentiators or activators of human KCNQ1 potassium channel; CHO-K1 KCNQ1, thallium flux FluxOR fluorescence; hits give high values; 310,000 compounds, 0.35% hits; B-score at 10 µM;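 active means fluorescence ratio B-score, a plate-corrected score, at least three library SD, with initial intensity B-score within 5 SD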
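Assay system: CHO-K1 cells stably expressing KCNQ1. Medium: assay buffer for compound exposure, DMSO matched across wells. Timing: 37 °C overnight plating, 90-min dark dye load, 20-min compound pretreatment. Signal: kinetic FluxOR fluorescence, 10 s baseline plus 110 s post-stimulus.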
Each line names hits and unclear results; the compound was inactive in the other large screens.

Cc1ccc(COC(=O)c2cccc(S(=O)(=O)N3CCCCC3)c2)cc1	KCNK3 inh -11 (no result: KCNQ1 block, KCNK9 block, hERG rescue, Cl transport mod, KCNQ1 pot)
c1ccc(-c2nc(N3CCN(c4ccccc4)CC3)nc(-n3ccnc3)n2)cc1	KCNK9 block -7.1
O=C(CSCC(=O)N1CCCCC1)Nc1nc(-c2ccccc2)c(-c2ccccc2)s1	KCNK3 inh -11 (no result: KCNQ1 block, KCNK9 block, hERG rescue, KCNQ1 pot)
O=C(Nc1cccc(C(F)(F)F)c1)C12CC3CC(CC(C3)C1)C2	hERG rescue 5.0 (no result: Cl transport mod)
CCCOc1ccc(/C(O)=C2/C(=O)C(=O)N(c3ccccn3)C2c2ccc(OC)cc2)cc1C (centres undefined)	none (no result: Cl transport mod)
COc1ccc(-c2coc3cc(OC(C)=O)ccc3c2=S)cc1	none (no result: KCNQ1 block, KCNK9 block, hERG rescue, Cl transport mod, KCNQ1 pot)
Cn1c(CNC(=O)C(Cc2ccccc2)NC(=O)c2cccc(F)c2)cc(=O)n(C)c1=O (centres undefined)	none (no result: Cl transport mod)
COC(=O)c1cn(C(=O)c2ccccc2Cl)c2ccccc12	none
C/C(=N\NC(=O)c1nnn(-c2nonc2N)c1CN(C)c1ccccc1)c1ccccn1	KCNK9 block -7.58 (no result: Cl transport mod)
O=C(O)CCCCCCCCCCCNC(=O)NC12CC3CC(CC(C3)C1)C2	none (no result: KCNQ1 block, KCNK9 block, hERG rescue, Cl transport mod, KCNQ1 pot)
CCc1ccc(N2CC(C(=O)Nc3ccc4c(c3)OCO4)CC2=O)cc1 (centres undefined)	none (no result: KCNQ1 block, KCNK9 block, hERG rescue, Cl transport mod, KCNQ1 pot)
CN(C)S(=O)(=O)c1cccc(NC(=S)Nc2ccc(Cl)cc2Cl)c1	Cl transport mod 5.5
C=CCN1C=CC(=CC=C(C#N)C#N)C=C1	KCNQ1 block 7
Cc1cc2nc(N)sc2cc1[N+](=O)[O-]	hERG rescue 5.0
CC(C)CC(C(=O)NC1CCCCC1)N(Cc1cccs1)C(=O)c1snc(C(N)=O)c1N (centres undefined)	KCNQ1 block 8
O=C1CCC(/C=C/c2ccccc2)=NN1Cc1ccccc1	none (no result: Cl transport mod)
COc1ccccc1N1CCN(C(=O)CN(C2CCCCC2)S(C)(=O)=O)CC1	none (no result: Cl transport mod)
O=C(c1ccc(F)cc1)N1CCN(C2CCC(c3ccccc3)CC2)CC1 (centres undefined)	none
CC1=CC2=NC(=O)/C(=C\c3cccn3CCOc3cccc(C)c3)C(=N)N2O1	KCNK9 block -7
C=CCC1(O)C(=O)N2C(=C1C(=O)OCC)c1ccc3ccccc3c1CC2(C)C (centres undefined)	none
CCCCOc1ccccc1N	hERG rescue 5.9
COc1ccc(C(C)(C)C)cc1NC(=O)CSc1ncn[nH]1	none (no result: KCNQ1 block, KCNK9 block, hERG rescue, Cl transport mod, KCNQ1 pot)
CCn1cnc2scc(-c3ccccc3)c2c1=O	none
O=[N+]([O-])c1ccc(O)c(/C=N/n2c(CO)nc3ccccc32)c1	none
COc1ccccc1N(C)S(=O)(=O)c1ccc(C)c(C(=O)NC(C)c2ccccn2)c1 (centres undefined)	none (no result: KCNQ1 block, KCNK9 block, hERG rescue, Cl transport mod, KCNQ1 pot)
CCCCNc1c(-c2cccc(-c3ccc(OC)cc3)c2)nc2ccc(C)cn12	KCNQ1 block 7 (no result: Cl transport mod)
CCOC(=O)Cn1nnnc1C(CC)N(Cc1cccs1)Cc1cc2cc(C)ccc2[nH]c1=O (centres undefined)	none
Cc1ccc(S(=O)(=O)N2CCOCC2)cc1NC(=O)COC(=O)c1cccnc1Cl	hERG rescue 35
COc1ccc(CN2CCC3CC2c2cc(Cl)ccc23)cc1 (centres undefined)	none (no result: KCNQ1 block, KCNK9 block, hERG rescue, Cl transport mod, KCNQ1 pot)
C=CCn1c(=O)c(C(=O)NCCc2ccccc2)c(O)c2ccccc21	KCNQ1 block 6
Cc1cccc(CNc2ccc(S(=O)(=O)N3CCCCC3)cc2)c1	KCNK3 inh -9.88 (no result: KCNQ1 block, KCNK9 block, hERG rescue, Cl transport mod, KCNQ1 pot)
CCOC(=O)c1c(C)oc2cc(Br)c(OC)cc12	hERG rescue 9.4
COc1cc(C2(c3ccc(O)c(OC)c3)C(=O)Nc3c(C)cc(Br)cc32)ccc1O	KCNQ1 pot 9 (no result: Cl transport mod)
COc1ccccc1COC(=O)c1cccc(S(=O)(=O)N2CCCC2)c1	KCNK3 inh -9.6 (no result: KCNQ1 block, KCNK9 block, hERG rescue, Cl transport mod, KCNQ1 pot)
CCCCCn1c(N2CCN(c3cccc(Cl)c3)CC2)nc2c1c(=O)[nH]c(=O)n2C	KCNK9 block -7.3
Cc1cc2c(cc1C)CSC(c1ccccc1OC(=O)C(C)(C)C)SC2	KCNQ1 block 6

Assay outcomes deposited in PubChem BioAssay by several laboratories.
